# Laboratory results as given in ChEMBL document CHEMBL1124185, “Studies on some derivatives of oxamniquine” (1988).
# How the values were obtained:
# Format in all cases: functional
# Schistosoma mansoni [1] = assay: Percent [3H]uridine incorporation relative to controls for a dose of 75 ug/mL against hycanthone-resistant schistosomes
# Schistosoma mansoni [2] = assay: Percent [3H]uridine incorporation relative to control at 50 ug/mL against hycanthone-sensitive schistosomes (% worms surviving in culture)
# Method in brief: (§1)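 Hycanthone-sensitive Schistosoma mansoni worms exposed to compound in vitro. [3H]uridine incorporation into the worms was measured and expressed relative to untreated controls. Worm survival in culture was scored in parallel.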
# Schistosoma mansoni [3] = assay: Percent [3H]uridine incorporation relative to controls for a dose of 100 ug/mL against hycanthone-sensitive schistosomes.(% warms surviving in culture).; method in brief: as §1
# Schistosoma mansoni [4] = assay: Percent [3H]uridine incorporation relative to controls for a dose of 100 ug/mL against hycanthone-resistant schistosomes
# Schistosoma mansoni [5] = assay: Percent [3H]uridine incorporation relative to controls for a dose of 50 ug/mL against hycanthone-resistant schistosomes
# Schistosoma mansoni [6] = assay: Percent [3H]-uridine incorporation relative to controls for a dose of 100 ug/mL against hycanthone-sensitive schistosomes (% warms surviving in culture).; method in brief: as §1
# [7] = in the assay text read “at 75 ug/mL” for “at 50 ug/mL”
SMILES,Incorporation (Schistosoma mansoni [1]) [%],Incorporation (Schistosoma mansoni [2]; [7]) [%],Incorporation (Schistosoma mansoni [3]) [%],Incorporation (Schistosoma mansoni [4]) [%],Incorporation (Schistosoma mansoni [2]) [%],Incorporation (Schistosoma mansoni [5]) [%],Incorporation (Schistosoma mansoni [6]) [%]
CC(C)NCC1CCc2cc(/C=N/NS(=O)(=O)c3ccc([N+](=O)[O-])cc3)c([N+](=O)[O-])cc2N1 (stereo not drawn),96,49,,,,,
Cc1ccc(S(=O)(=O)N/N=C/c2cc3c(cc2[N+](=O)[O-])NC(CNC(C)C)CC3)cc1 (stereo not drawn),,,32,100,60,102,
CNC(=O)OCc1cc2c(cc1[N+](=O)[O-])NC(CNC(C)C)CC2 (stereo not drawn),,,,100,22,100,21
COc1ccc(S(=O)(=O)N/N=C/c2cc3c(cc2[N+](=O)[O-])NC(CNC(C)C)CC3)cc1 (stereo not drawn),106,53,,,,,
Cc1cc(C)c(S(=O)(=O)N/N=C/c2cc3c(cc2[N+](=O)[O-])NC(CNC(C)C)CC3)c(C)c1 (stereo not drawn),,,20,100,24,100,
CC(C)NCC1CCc2cc(CO)c([N+](=O)[O-])cc2N1 (stereo not drawn) [OXAMNIQUINE],,,,,14,97,
